# Results taken from the RNAGym collection of RNA variant scans (doi:10.1126/science.aae0568).
# Fewer inactive variants are shown than the library holds.
# B1: tRNA (parent)
# chain: GUUCCGUUGGCGUAAUGGUAACGCGUCUCCCUCCUAAGGAGAAGACUGCGGGUUCGAGUCCCGUACGGAACG
# Variants of: B1
# Assay: yeast fitness relative to wild type (ratio to wild type); higher = fitter; tRNA-Arg(CCU), competitive growth, 37 C, YPD
# In short: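 Changes in genotype frequencies gave Darwinian fitness relative to wild type. Frequencies were read by 100-nucleotide paired-end sequencing of gene amplicons before and after pooled Saccharomyces cerevisiae strains, carrying tRNA-Arg(CCU) gene variants at the native locus, were competed in YPD at 37°C for 24 hours in six replicates. A genotype was kept only with ≥ 100 starting reads, and estimates < 0.5 were set to 0.5.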
row,Variant,yeast fitness
1,GUACCGUUGGCGUAAUGGUAUCGCGUCUCCCUCCUAAGGAGAAGACUGCGCGUUCGAGUCCCGUACGGAACG,≤ 0.5
2,GUACCGUUGGCGUUAUGGUAACGCGUCUCCCUCCUAAGGACAAGACUGCGGGUUCGAGUCCCGUACCGAACG,≤ 0.5
3,GUACCGUUGGCGUAAUGGUAACGCGUCUCCCUCCUAAGGCGAAGACUGCGGGUUAGAGUCCCGUAAGGAACG,≤ 0.5
4,GUACCGUUGGCGUAAUGGUGACGCGUCUCCCUCCUAAGGAGAAGACUGCGGGUUGGAGUCUCGUACGGAACG,≤ 0.5
5,GUACCGUUGGCGUAAUGGUAACGCGUCUCCCUCCUAAGGCGAAGACUGCGGGUUCGAGUCCGGUACGCAACG,≤ 0.5
6,GUACCGUUGGCGUAGUGGUAACGCGUCCCCCUCCUAAGGAGAAGACUGCGGGUUCGAGUACCGUACGGAACG,0.522
7,GGUCCGUUGGCGUAAUGGUAACGCGGCUCCCUCCUAAGGAGAACACUGCGGGUUCGAAUCCCGUGCGGAACG,≤ 0.5
8,GGUCCGUUGGCGUAAUGGUAACGCGUCUCCCUCCCAAGGAGCAGACAGCGGGUUCGAGUCCCCUACGGCACG,≤ 0.5
9,GUACCGUUGGCGUAAUGGUACCGCUUCUCCCUCCUAAGGAGACGACUGCGGGUUCGAGUCGUGUACGGAACG,≤ 0.5
10,GUACCGUUGGCGUUAUGGUAACGCGUCUCCCUCCUAAGGAGAAGACUGCGGGUUCGAGUUCUGUACGGAGCG,0.651
11,GUACCGUUGGCGUACAGGUAACGCGUCUCCCUCCAAAGGAGAAGACUGCGGCUUAGAGUCCCGUACGGAACG,≤ 0.5
12,GUACCGUUGGCGUAUUGGUAACGCGUCUCCCUCCUAAGGAGAAGACUACGGGUUCGGGUCACGUACGGAACG,≤ 0.5
13,GUACCGUUGGCGUAGUGGUAACGCGUCUCCCUCCUAAGGAGAAGACUCCGGGUUCGAGUCCCGUACGGAACG,0.595
14,GUACCGUUGGCGUAAUGGUAACGCGUCUCCCUCCUGAGGAGUAGACUGCGGGUUCGAGUCCCGUACGGAACG,0.619
15,GUACCGUUGGCGUAAUGGUAACGCGUCUCCCUCCUGAGGAGCAGACUGCGGGUUCGAGUCCCGUACGGAACG,0.647
16,GUACCGUUGGCGUAAUGGUGAUGCGUCUCCCUCCUAAGGAGAAGACUGCGGGUUCGAGUCCCGUACGGAACG,0.584
17,GUACCGUUGGCGUUAUGGUAACGCGUCUCCCUCCUAAGGAGAAGAGUGCGGGUUCGAGUCCCGUACGGAACG,≤ 0.5
18,GUACCGUUGGCGUCAUGGUACCGCGUCUCCCUCCUAAGGAAAACACCGUGGGUUCAAGUCCCGUACGGAACG,≤ 0.5
19,GUACCGUUGGCGUGAUGGUAACCCGUCUCCCUCCUAAGGAGAAGACUGGGGGUUCGAGUCCCGUACGGAACG,0.503

row,Variant,yeast fitness
1,GUACCGUUGGCGUAAUGGUAUCGCGUCUCCCUCCUAAGGAGAAGACUGCGGGUUCGAGUGCCGUAUGGAACG,≤ 0.5
2,GUACCGUUGGCGUGAUGGUAACGCGUCUCCCUCCUAAGGAGAAGACUGCGGGUUUGAGUCCCCUACGGAACG,≤ 0.5
3,GUACCGUUGGCGUAGUGGUAACGAGUCUCCCUCCUAAGGAGAAGACUGCGGGUUCGAGUCCCGUACGGAACG,≤ 0.5
4,GUACCGUUGGCGUAGUGGAAACGCGUCUCCCCCCUAAGGAAAAGACUGCAGGUUCGAGUCCCGUACGGAACG,≤ 0.5
5,GUACCGUUGGCGUAAUGGUAACGCGUCUCCCUCCUAAGGAGAAGACUGCGGGUUCGAGUCCCGUACGGAACG,1
6,GUACCGUUGGCGUAAUGGUUACGCGUCUGCCUCCUAAGGUGAAGACUGCCGGUUCGAGUCCCGUACGGAACG,≤ 0.5
7,GGUCCGUUGGCGUAAUGGUAACGCGUCAGCCUCCUAAGGAGAAGACUGCGAGUUCAAGUCCCGUACCGAACG,≤ 0.5
8,GGUCCGUUGGCGUAAUGGUAACGCGUCUCCCUCCUAAGGAGAAGACUGCGGGUUCGAGUCCCGAACGGAACG,0.776
9,GGUCCGUUGGCGUAAUGGUAACGCGUCUCCCUCCGAAGGAGAAGGCUGGGGGUUCGAGCUCCGUACGGCACG,0.618
10,GGUCCGUUGGCGUAAUGGUAACGCGGCUCCCUCCUAAGGAGAAGACUGGGGGUUCGAGUCCCGUACGGAACG,0.724
11,GGUCCGUUGGCGUAAUGGUAACGCGUCUCCCUCCUAAGGAGAAGACUGCGGGUACGAGUCUCGUCCUGAACG,0.576
12,GUACCGUUGGCGUAAUGGUAACGCGUCUCCCUCCUACGGAGAACUCUGCGGGUUCGAGUCCCGUACGGAACG,≤ 0.5
13,GUACCGUUGGCGUGGUGGUUACGCGUCUCCCUCCUAGGGAAAAGACUGCGGGUUCGAGUCCUGUAUGGAACG,≤ 0.5
14,GUACCGUUGGCGUCAUGGUCACGCGUCAGCCCCCUAAGAAGAAGACUGCGGGUUCGAGUCCCGUACGGACCG,≤ 0.5
15,GUACCGUUGGCGUAAUGGUAACGCGUCUCCCUCCUACGGAGAAGACUGCGGGUUCGAGUACCGUACGGAGCG,≤ 0.5
16,GUACCGUUGGCGUCAUGGUAACGCGUCUCCCUCCUACGGAGAAGACUGUGGGUUCGAGUCCCGUACGGAACG,≤ 0.5
17,GUACCGUUGGCGUAAUGGUAACGCGUCUCCCUCCUGAGGAGAAGACUGCGGGUUCGAGUCCUGUACGGAACG,0.69
18,GGUCCGUUGGCGUAAUGGUAACGCGUCUCCCUCCUAAGGAGAAGACUGCGGGUUCGAGCCCCGUAAAGAACG,≤ 0.5
19,GUACCGUUGGCGUAAUGGUAACGCGUCUCCCUCCUAAGGGGAAGACUGCGGGAUCGAGUCCCGUACGGAACG,≤ 0.5
